How the values were obtained:
Assay type in all cases: functional, cell-based
A549 = assay: Antiproliferative activity against human A549 cells after 72 hrs by WST-8 assay; settings: A549, 72 h
Method in brief: (§1)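 The procedure follows an earlier report. Human A549 lung adenocarcinoma and HeLa cervix adenocarcinoma lines came from RCB; PANC-1 pancreatic epithelioid carcinoma, PSN-1 pancreatic adenocarcinoma and MDA-MB-231 breast adenocarcinoma came from ATCC. All were maintained in-house and grown in 96-well plates. Cell absorbance was read on a microplate reader and IC50 derived. 5-Fluorouracil served as positive control.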

HeLa = assay: Antiproliferative activity against human HeLa cells after 72 hrs by WST-8 assay; method in brief: as §1
[1] = Antiproliferative activity against human PANC1 cells after 72 hrs by WST-8 assay; settings: PANC-1, 72 h; method in brief: as §1
PSN1 = assay: Antiproliferative activity against human PSN1 cells after 72 hrs by WST-8 assay; settings: PSN1, 72 h; method in brief: as §1
MDA-MB-231 = assay: Antiproliferative activity against human MDA-MB-231 cells after 72 hrs by WST-8 assay; settings: MDA-MB-231, 72 h; method in brief: as §1

Compound	IC50 (A549) [µM]	IC50 (HeLa) [µM]	IC50 [1] [µM]	IC50 (PSN1) [µM]	IC50 (MDA-MB-231) [µM]
COC1=C(C)[C@]2(O)CC(=O)O[C@@H]3C[C@H]4CC[C@H](O)C(=O)[C@]4(C)[C@@H](C1=O)[C@@]32C	> 10	> 10	> 10	> 10	> 10
COC1=CC[C@@H]2C[C@H]3OC(=O)C[C@H]4C(C=O)=C(OC)C(=O)[C@H]([C@@]2(C)C1=O)[C@@]34C	> 10	> 10	> 10	> 10	> 10
COC1=CC[C@@H]2C[C@H]3OC(=O)C=C4C(C)=C(OC)C(=O)[C@H]([C@@]2(C)C1=O)[C@]43C	> 10	> 10	> 10	> 10	> 10
COC1=C(C)[C@@H]2CC(=O)O[C@@H]3C[C@H]4CC[C@H](O)C(=O)[C@]4(C)[C@@H](C1=O)[C@@]32C	> 10	> 10	> 10	> 10	> 10
COC1=CC[C@@H]2C[C@H]3OC(O)C[C@H]4C(C)=C(OC)C(=O)[C@H]([C@@]2(C)C1=O)[C@@]34C (stereo not given in full)	> 10	> 10	> 10	> 10	> 10
COC1=CC[C@@H]2C[C@H]3OC(=O)C=C4C(CO)=C(OC)C(=O)[C@H]([C@@]2(C)C1=O)[C@]43C	> 10	> 10	> 10	> 10	> 10
COC1=C(OC)C(=O)[C@@]2(C)[C@H](C1)C[C@H]1OC(=O)C[C@@]3(O)C(C)=C(OC)C(=O)[C@H]2[C@@]13C	> 10	> 10	> 10	> 10	> 10
COC1=CC[C@@H]2C[C@H]3OC(=O)C[C@H]4C(C)=C(OC)C(=O)[C@H]([C@@]2(C)C1=O)[C@@]34C	> 10	> 10	> 10	> 10	> 10
COC1=C(OC)C(=O)[C@@]2(C)[C@H](C1)C[C@H]1OC(=O)C[C@H]3C(C)=C(OC)C(=O)[C@H]2[C@@]13C	> 10	> 10	> 10	> 10	> 10
COC1=C(C)[C@@H]2CC(=O)O[C@@H]3C[C@H]4CC[C@H](OC)C(=O)[C@]4(C)[C@@H](C1=O)[C@@]32C	> 10	> 10	> 10	> 10	> 10
O=c1[nH]cc(F)c(=O)[nH]1 [FLUOROURACIL]	9	6.4	0.4	8.7	1.1
